System: MS2 coat protein
Assay: apparent Kd, MS2 coat protein; higher = weaker binding; RNA-MaP array; FMN 200 µM where present
How it was run: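 Two titrations, one without ligand and one with constant ligand, were run with SNAP-549-labelled MS2 coat protein from 0.7 or 1.5 nM, doubling to 3 µM. The targets were designs transcribed by stalled E. coli RNA polymerase on Illumina sequencing-chip clusters, in 100 mM Tris-HCl pH 7.5, 80 mM KCl, 4 mM MgCl2, BSA, DTT, yeast tRNA and Tween-20. The apparent Kd is the median of filtered per-cluster binding-curve fits, with green signal normalised to red-channel RNA signal and control-cluster median Fmax.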

[1] = designed as: ON switch for flavin mononucleotide, no ligand
[2] = ligand present: flavin mononucleotide, designed as: ON switch for flavin mononucleotide
[3] = designed as: OFF switch for flavin mononucleotide, no ligand
[4] = ligand present: flavin mononucleotide, designed as: OFF switch for flavin mononucleotide

Sequence	apparent Kd [1] [nM]	apparent Kd [2] [nM]	apparent Kd [3] [nM]	apparent Kd [4] [nM]
GGUGCACGCACAGGAUAUCCGGCGGAGCUCGUCGGAGAAGGGUGACAUGAGGAUCACCCAUGUACGUGCAAUCCAGUUUGAGAG	23.8	28.3	–	–
AGAAACUACGAGAAGGACAUAAAAGGUGCCGCAAACAUGAGGAUCACCCAUGUAGGAUAUCGUAGUUUCAGGAUCGUGAGAUCA	–	–	28.4	262
UGCUGGCGAGGAUAUGCUCGGGAUGCUAGUCGCGCGGUUGCACAUGAGGAUCACCCAUGUAGAAGGUGUCUGUG	–	–	170	169
AGCUCGUACACAGGAUAUCCGUUGCUGCGCACUGGAGAAGGGUGACAUCCGCACAUGAGGAUCACCCAUGUACCGGGACAAUAU	282	640	–	–
CCCUCACAUGAGGAUCACCCAUGUCAGGAUAUUCGAACGGUGUGUUUUUGGCCAGUUGGAAGAAGGGACAUAAA	–	–	29.7	117
CACGAUCAUGUAGGAUAUAUACUGGAAUACAGUAUAGAAGGACAUGAGGAUCACCCAUGUUAUGUGCCUCCAAGUAAGAUCGUG	–	–	17.7	23.2
CGGGUCUGAGGAUAUCCAUCUUCAUACAUGAGGAUCACCCAUGUUUACCUUUGGGUUUUUGGAGAAGGCAGUUUUC	–	–	43.5	74.6
UGUAAUUAGUAAGGAUAUACUAGUGAUUAGCUUGUAGAAGGUACAGUCUUAUGUAUAACAAAUUAACAUGAGGAUCACCCAUGU	10.2	8.74	–	–
AGUGUCAUCGAGAAGGCCUCAACAUGAGGAUCACCCAUGUUGCAAAAUGGGAGGAUAUCGCGCGAAAAGCUACGUUUCGUAGCA	28.9	11.6	–	–
GCGAUUUUGUAGAAGGUACGUGAUUAGUCAAAGUAAGGAUAUACUGACAUGAGGAUCACCCAUGUAUUAAUAGUUAACAGUCGC	94.6	23.1	–	–
UGUCGGAGCAGAGGAUAUUACAUGAGGAUCACCCAUGUAUGAAUCAAUAGCUGGAAACAGCAAUGUAAGAAGGCUGCUCCGACA	–	–	7.86	26.6
GGAGGACAUGAGGAUCACCCAUGUGGAUGAUCGCUAGGAUAUGCGUGCGGGAGGAGUGGUGCAGAAGGAGUGGGAU	350	272	–	–
CGGCACGCAGGAUAUGCCUUUGAGUACAUGAGGAUCACCCAUGUCUUCACCCUCAUUAGGGCAGAAGGGCGAUAUC	–	–	24.4	32.2
AAGCUGGUAGGAUAUGCUAGGGCGACUAAUGCGCCGAUAGUACAUGAGGAUCACCCAUGUAGAAGGGCCAGAAA	–	–	24.3	18.4
CUGUUAUAUGAAGGAUAUACUUAACAUGAGGAUCACCCAUGUGGUGUUGUGAGUGAGUGAGUUUAGUAGAAGGUCAAUUCUUUU	–	–	207	221
GUAAAGUGAGGAUAUGGUAAAGUAAGUAUGUAGUAAGUAAUCCAGAAGGCACAUGAGGAUCACCCAUGUAAAUG	–	–	30	32.3
GGAUGACAAAGUCAUCCAUAACGAACAUGAGGAUCACCCAUGUAGGAUAUGCUAGUCAAAGACUAGCAGAAGGACAUGUGUCUU	–	–	36.4	146
GUUACAUGAGGAUCACCCAUGUAUGUGUGGGAGUAAGUGUCUUAGGAUAUCUAUUAUUUAAUUUAAGAGAAGGAAGAUUGUUGU	118	133	–	–
AGAUGACAAAGUCAUCUCGCGCAGACAUGAGGAUCACCCAUGUAGGAUAUAUUACUCAAAGAGUAAUAGAAGGACAUGUGUCUU	–	–	33.5	91.7
UUCAUCAAUGAAGGAUAUCUAUGUCCAACAUGAGGAUCACCCAUGUUGAGGAUCACCUAUGUGUAGGAGAAGGUUAAUAUAACU	7.98	6.38	–	–
AUGUUAUAUGAAGGAUAUACUUAACAUGAGGAUCACCCAUGUGGUGUUGUGAGUGAGUGAGUUUAGUAGAAGGUCAAUUCUUUU	–	–	256	263
AAUUAUAUGUAGAAGGUACUAACAUAUGUGUUGUAAGGAUAUACCAAAUUAUUAGUUAUCAAGUUACAUGAGGAUCACCCAUGU	12.3	7.36	–	–
UUGGACGUCGUAGGAUAUGUAGGAUAUUCCUACAUGAGGAUCACCCAUGUUGACAUGGAAGAAGGACAGAAGGACGAUAUCCAU	289	5.01	–	–
UUUUAACAUGAGGAUCACCCAUGUGAGGAUAUCGAAAUUUAUAUUAAUAUUUAUUAUACGAGAAGGCACAUUUU	–	–	73.6	97
AAGCACAGAGGAUAUACAAUCCUCAGUGGGUCUGGCGAGCCACAUGAGGAUCACCCAUGUAGAAGGCUGGGCUC	–	–	11.8	14.6
UGUCGGAGCAGAGGAUAUACAUGAGGAUCACCCAUGUAAUAAAGUGAAGCCUGGAAACAGGCAAUGUAGAAGGCUGCUCCGACA	–	–	29.9	249
GCGCAGCCGGGUGAGGAUAUCGGUGGUAAAACAUGAGGAUCACCCAUGUCCGAAGCUCGGACUUCCGAGAAGGCGCCCAGCUGCA	115	14.4	–	–
UGAUAGCACAGAGGAUAUGCGUAUAGUUAUCACUACAUGAGGAUCACCCAUGUAGAAGGCUGUGCUAUCUAAGUCGGAAACGAC	–	–	5.85	6.11

Sequence	apparent Kd [1] [nM]	apparent Kd [2] [nM]	apparent Kd [3] [nM]	apparent Kd [4] [nM]
GUGAGUGAUAGAGGAUAUAUAGAGAGAGAGAGAAUAGAAGGCUAAACAUACAUGAACAUGAGGAUCACCCAUGUCACCCAUGUU	37.6	42.2	–	–
UCGUAUACACAAGGAUAUCGAUGGCUUGUAGAUGCUACAUGAGGAUCACCCAUGUUUUUAUAUUGUGAGAAGGUGUAGUGUCGU	141	221	–	–
UUUAUGUCAGGAUAUACAUGAGGAUCACCCAUGUAUAUCUUAAAAUAUACAUGGGAAUGUAGAAGGGACCUCCU	–	–	51	41
GGACAUUUACAGAAGGGCAAGCUCGAAAGCGGAGAACGCGAACGAGCUUGCAGGAUAUGUUGAACAUGAGGAUCACCCAUGUCU	–	7.08	–	–
GAGAAGUGAGGAUAUGCUGCUCGUCACUUGCGUGAUGAGUAGCAGAAGGCACAUGAGGAUCACCCAUGUAAAGG	–	–	133	244
AUGCUUUUUGUAGGAUAUACAUUUUGUACGUAUGUAGAAGGACAUGAGGAUCACCCAUGUAAAUAAAUAUUAAAUAUCAUACUU	–	–	54.6	39.6
UAUCUAUUUAUGGGAUUAGAUUAUGAGGAUAUCAUUUUUUUAUACAUGAGGAUCACCCAUGUUUCUGAGAAGGCAUAUUUAAUA	22.2	8.12	–	–
GAGCUCAAGCAGAAGGCCGUAUGUCAAUCGACAUGAGGAUCACCCAUGUAUGAGCUCGGCGUCGCGGAGGAUAUGCAGGCUCUA	18.6	6.63	–	–
GGAUCGAGUGUGAGGAUAUGCUGGUCCUUGGAUCAGCAGAAGGCACAUGAGGAUCACCCAUGUGAAAACGGUCC	–	–	26.6	189
CCAUUUCAGUAAGGAUAUAUAAACAUGACGAUACAUGAGGAUCACCCAUGUGUAGAAGGUACUAAUACAUAUAAUGCAAUGUUC	–	–	16.6	15.7
GGGCUCGGAGGAUAUACAAUGGGCUCGGGAAAUCGGGUCUUACAUGAGGAUCACCCAUGUAGAAGGUCGGGUCU	–	–	22.2	47.1
AAGCGAAAGCUAAAAUAUCUAUCAGAGGAUAUUUAUGAUACAUGAGGAUCACCCAUGUAGCGCUGGGAGAAGGCUGAUAGAUAA	6.44	4.98	–	–
UCAGGCUUCGAGAAGGACAUGAAUCGUAGCAUUGCUACGAUCAUAGAUACAUGAGGAUCACCCAUGUAGGAUAUCGGAGUCUGC	–	–	5.8	5.87
UGGUACUAGGGAGGAUAUGGGAAGAUACAUGAGGAUCACCCAUGUUUAAGAAUGCCGAGAGGCAACUAGAAGGCCCUAGUAGCU	539	19.9	–	–
AGCUGUGGCCGAGGAUAUCUAACCUUCAUAACCGAAAUAUAAUCGGACAUGAGGAUCACCCAUGUAGAGAAGGCGGUCUCAGCA	–	–	18.2	191
UCUGCCGCCGUGAGGAUAUGCCCAAAGAAAAGCGGGCAGAAGGCACAUGAGGAUCACCCAUGUCCCGCGGUUUU	–	–	18	38.4
CUUUUGUGAGGAUAUCAGUAGUAAUUAAAUAAAAUUACUACUGAGAAGGCACAUGAGGAUCACCCAUGUUCCUC	–	–	41.3	338
UAUUAUUUAUGAUAUUAUGACAGUAGAAGGCUAUACAUGUUGAUACAUGAGGAUCACCCAUGUAUAGAGGAUAUAUACAUAAAU	–	–	1010	884
GGAAAGUAAGGAUAUGCGAACAAACAAACAAACAAAAGGGAACAUGAGGAUCACCCAUGUAGAAGGUGCAAACA	–	–	46.3	35.9
UGAUCGAGAGAUCUUAGAUUCUGGUAGGAUAUAAAACAAUUGCGCUUUACAUGAGGAUCACCCAUGUAGAAGGACUAGAGUCUA	–	–	6.72	5.96
ACAUGAGGAUCACCCAUGUGAUGAUCUUCCAUGUCAUAUUUCAGAAGGCACGCAUGUUUAAUGAGUGAGGAUAUGGAAUAUGCG	–	–	802	553
GUAGCAUACCAAGGAUAUUUAGGGCUUUGAUAGACAUGAGGAUCACCCAUGUGGCGUUAGUCAAGGGAGAAGGUGGUAUGCUAC	22.6	14.5	–	–
CUAGACAGAUCAGGAUAUCAUCGCAUGGUGCAUCCCUGUGAUUACAUGAGGAUCACCCAUGUGCAUGAGAAGGGAUUACUAUGU	–	–	46.5	13.1
UGUCAUAUAUAGAAGGGUAGUAGGGAUUUACAUGAGGAUCACCCAUGUAUUAUAGGAUAUGUGUAUAGUUUUUAUUCAAGUAUA	–	–	28.7	17.9
GUGGCCCAGGCACAGGAUAUGUUUCUCGUAACAUGAGGAUCACCCAUGUGCCUAUGAGAUUUUUUGCAGAAGGGUGCACGCCACG	229	18.1	–	–
AAAUUGUCAGGAUAUCCAGCUAUACGAAAUAUGUAUACACGGGAGAAGGGACAUGAGGAUCACCCAUGUUUGAA	–	–	36.8	45.9
ACUAGUUGGUAAGGAUAUCCUACACUAUUCUGACCCGUGCAAGCUACAUGAGGAUCACCCAUGUGGGAGAAGGUGCGUCAACGU	–	–	11	10.6

Reference: the EternaBench riboswitch data
